This is a sample that favours compounds with a hit; in the whole collection about 5.8% have one here.
14-3-3 Bad PPI – inhibitors of 14-3-3 zeta/Bad binding, primary screen, biochemical, TR-FRET, bovine 14-3-3 zeta; 14-3-3 protein zeta/delta (Bos taurus), P63103; TR-FRET 14-3-3zeta/Dy647-pBad peptide displacement, 1 h; inhibition, % at 21.7 µM; 220,000 tested, 0.71% active;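 active = inhibition above about 70%, limit read from the data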
p47phox inh – p47phox/p22phox peptide binding inhibitors, primary screen, biochemical, uHTS, NADPH oxidase regulatory subunit. fluorescence polarization, 2 h. Neutrophil cytosol factor 1 (Homo sapiens), P14598. inhibition, % at 24.7 µM. 220,000 tested, 0.53% active;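 active = inhibition above about 30%, limit read from the data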
Target sequence (P14598 whole entry, looked up): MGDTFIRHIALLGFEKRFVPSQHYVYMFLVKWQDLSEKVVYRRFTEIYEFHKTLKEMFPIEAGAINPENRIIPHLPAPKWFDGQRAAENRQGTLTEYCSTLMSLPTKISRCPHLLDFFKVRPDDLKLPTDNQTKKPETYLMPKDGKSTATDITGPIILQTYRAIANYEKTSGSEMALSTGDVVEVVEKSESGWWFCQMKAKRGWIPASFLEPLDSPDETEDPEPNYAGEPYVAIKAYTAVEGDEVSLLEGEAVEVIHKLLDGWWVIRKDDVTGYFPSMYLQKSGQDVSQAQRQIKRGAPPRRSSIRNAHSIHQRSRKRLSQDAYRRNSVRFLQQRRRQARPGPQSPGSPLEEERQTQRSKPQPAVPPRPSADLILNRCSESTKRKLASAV
KCC2 mod – KCC2 cotransporter modulators, thallium flux, primary screen, cell-based, HEK293 KCC2, FluoZin-2 fluorescence, MLSMR; 190,000 tested, 2.2% active; AID 1456, 2008; Solute carrier family 12 member 5 (Homo sapiens), Q9H2X9; KCC2 cells, thallium flux FluoZin-2 fluorescence; B-score of Tl+ flux slope (higher = more flux/activation; lower = inhibition) at 10 µM;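 active = thallium flux slope and its plate-corrected score both differing from the plate sample mean at a set confidence after two filtering rounds, in either direction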;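 also: slope of fluorescence scaled to starting intensity during 10 to 20 s after thallium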
RBBP9 inhibitor – human RBBP9 inhibitors, primary screen, biochemical, fluorescence polarization, FP-Rh probe, HTS | recombinant RBBP9 | inhibition, % at 7.94 µM | 220,000 tested, 0.2% active;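 active = inhibition above the campaign mean of all tested compounds plus 3 SD, cut at about 14% in these data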
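Measured by – fluorescence polarization · Test system – RBBP9 protein · Input – 2.5 µM RBBP9 dispensing solution, before mixing · Measure – percent inhibition from mP, scaled between DMSO and no-protein wells · Benchmarks – DMSO-treated enzyme wells and wells lacking RBBP9 · Times – preincubation 30 min plus labeling 45 min at 25 °C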
WT yeast gro inh – growth inhibition of WT strain, primary screen, mitochondrial fusion inhibitor project, WT and mutant strains, chemical genetic | mitochondrial fusion phenotypic screen | inhibition, % at 10 µM | 190,000 tested, 2.1% active | AID 1362, 2008; in the data active = inhibition above about 58%; tested in S. cerevisiae
ROMK primary – ROMK potassium channel modulators, primary screen, cell-based, thallium flux, MLSMR library. Tet-inducible ROMK, thallium flux fluorescence; actives lie on both sides. AID 1918, 2009. B-score at 10 µM. 130,000 tested, 2% active. ATP-sensitive inward rectifier potassium channel 1 (Homo sapiens), P48048;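 active = signal ratio slope over the read window, or its plate-corrected B-score, at least 3 SD from the plate mean, either direction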;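 also: B-score of the F/F0 ratio slope over 7 to 12 s after thallium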
ROMK retest – ROMK channel modulator hit retest, confirmation, cell-based, thallium flux, duplicate, resupplied hits; normalized thallium flux (F/F0 slope) at 10 µM; 3,000 tested, 54% active; fluorescence ratio; stronger effect = lower value; shares compounds with ROMK primary;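 active = Flux at 10 µM at least 3 SD below or above vehicle control mean in one or both replicates; inconclusive = no clear call, values can overlap the other calls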
Large screens that a line does not name were inactive (follow-up assays come after a bar, where shown).

Cc1ccc(CN2CCN(Cc3cccn3-c3ccccn3)CC2CCO)o1 (stereo not drawn)	none
CC1=NOC(=O)/C1=C\c1ccc(-c2ccccc2Br)o1	WT yeast gro inh 72, ROMK primary -8.7 | ROMK retest 0.062
CC(=O)c1sc2nsc(SCCN3CCCCC3)c2c1N	none (no result: WT yeast gro inh, ROMK primary) | ROMK retest 0.053
COc1ccc(C(CNC(=O)c2cc3ccccc3cc2OC)N2CCCC2)cc1 (stereo not drawn)	ROMK primary -3.1 | ROMK retest 0.0619
CCC1=[N+](CC(=O)c2ccc(C)cc2)CCn2c(C)ccc21	none (no result: ROMK primary)
COCCCn1nnnc1SCC(=O)N1c2ccccc2CC1C (stereo not drawn)	none
O=C(N/N=C/c1ccco1)c1cc(-c2cccc(Br)c2)nc2ccccc12	none
O=C(c1cccc(C(F)(F)F)c1)N1CCC(O)(CS(=O)(=O)Cc2ccc(Cl)cc2)CC1	none (no result: ROMK primary) | ROMK retest inactive
CC(=O)Cc1nnn(-c2cc(C)on2)n1	none (no result: WT yeast gro inh)
Cc1ccc(C(=O)N2C(CC(=O)Nc3ccc(Cl)cc3)C(=O)NC3CCCCC32)cc1 (stereo not drawn)	none (no result: ROMK primary) | ROMK retest 0.0674
CCNC(=S)N/N=C/c1cccc(/C=N/NC(=S)NCC)c1	none
CCOC(=O)c1c(C)[nH]c(N=Nc2ccc(C)cc2C)c1C	none (no result: ROMK primary)
CSc1ccc(S(=O)(=O)Nc2c(C)cccc2C)cc1	none
CCNC(=S)N/N=C/c1ccc(F)cc1	none
Cc1cc(C)c(C)c(S(=O)(=O)NC2CCN(Cc3ccccc3)CC2)c1C	ROMK primary -4.03 | ROMK retest 0.0635
CCOC(=O)c1c(CSCc2ccccc2)oc2ccc(O)c(CN(C)C)c12	none (no result: WT yeast gro inh, ROMK primary) | ROMK retest 0.061
Cn1c(C(=O)NCCN2CCc3ccccc3C2)cc2c(=O)n(C)c3ccccc3c21	none (no result: ROMK primary) | ROMK retest inconclusive
CCn1c(O)c(N=NC(=O)c2ccc(CSc3nncn3C)cc2)c2ccccc21	ROMK primary -3.4 | ROMK retest inactive
COc1ccc(C(=O)n2nc(C)cc2Nc2ccccc2)cc1	ROMK primary 1.8 | ROMK retest inconclusive
O=C(O)c1nn2cc(CCO)cnc2c1Cl	none
COc1ccccc1-c1cc(C(F)(F)F)nc(S(=O)(=O)CCCC(=O)NC(C)C)n1	none
COc1ccc(C2C(C#N)=C(N)Oc3c2ccc2cccnc32)cc1OC (stereo not drawn)	ROMK primary 6.7 | ROMK retest inactive
O=C(Cc1ccccc1)NCc1ccc(-n2cccc2)cc1	ROMK primary 2.5 | ROMK retest inactive
C=CCNCCCOc1ccc(C)cc1Br	none
COc1cc(CNc2ccc(C)c(C)c2)cc(OC)c1OC	ROMK primary 3.4 | ROMK retest inactive
Cc1cc(N)c2cc(NC(=O)/C=C/c3ccccc3Cl)ccc2n1	p47phox inh 97 (no result: WT yeast gro inh, ROMK primary) | ROMK retest 0.055
Cc1ccc(Oc2ncccc2N)c2c1CCC2	none (no result: WT yeast gro inh)
COc1cc(/C=C(\C#N)C(=O)NCC2CCCO2)ccc1OCCC(C)C (stereo not drawn)	none (no result: WT yeast gro inh, ROMK primary)
O=C(/C=C/c1cccc(Br)c1)N1CCN(c2ccccn2)CC1	none
CC(=O)N1CCN(Cc2nc3cc(NC(=O)c4cccc(Br)c4)ccc3n2C)CC1	none (no result: WT yeast gro inh, ROMK primary)
CNC(=S)N/N=C/c1ccc(-c2cc([N+](=O)[O-])ccc2Cl)o1	none
CCOC(=O)Nc1ccc(S(=O)(=O)Nc2nc(C)cc(C)n2)cc1	ROMK primary 2.4 (no result: KCC2 mod) | ROMK retest inactive
CC1CN(S(=O)(=O)c2ccc(C(=O)Nc3nnc(-c4ccccn4)o3)cc2)CC(C)O1 (stereo not drawn)	none

Compound activity as filed in PubChem.
